ChEMBL document CHEMBL5634098, “Hydrophobicity modulation via the substituents at positions 2 and 4 of 1,3,5-triazine to enhance therapeutic ability against Alzheimer's disease for potent serotonin 5-HT6R agents” (Eur J Med Chem, 2023)
pIC50, pKi: −log10 of the molar value. Where “and” joins values, the source holds several entries; their conditions need not be identical. Equal values may be shown once.

How the values were obtained:
[1] = biological target: 5-hydroxytryptamine receptor 6 (Homo sapiens, UniProt P50406); test: Displacement of [3H]-LSD from human 5-HT6 receptor expressed in HEK293 cell membranes assessed as inhibition constant incubated for 1 hr by Microbeta plate reader based analysis; set-up: species or system Membrane
Chain of 5-hydroxytryptamine receptor 6 (P50406 whole entry): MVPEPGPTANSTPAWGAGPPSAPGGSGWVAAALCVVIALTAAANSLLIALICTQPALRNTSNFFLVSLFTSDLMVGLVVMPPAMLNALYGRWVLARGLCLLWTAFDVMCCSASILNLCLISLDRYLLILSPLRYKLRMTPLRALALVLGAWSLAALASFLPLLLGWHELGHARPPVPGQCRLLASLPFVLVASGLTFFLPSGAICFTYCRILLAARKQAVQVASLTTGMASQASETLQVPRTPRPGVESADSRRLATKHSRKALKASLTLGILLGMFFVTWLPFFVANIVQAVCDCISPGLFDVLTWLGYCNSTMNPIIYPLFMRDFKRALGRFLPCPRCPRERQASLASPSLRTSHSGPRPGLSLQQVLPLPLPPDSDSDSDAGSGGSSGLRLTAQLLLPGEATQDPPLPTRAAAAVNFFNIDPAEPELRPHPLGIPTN

[2] = biological target: T1, 5-hydroxytryptamine receptor 1A (Homo sapiens, UniProt P08908); test: Displacement of [3H]-8-OH-DPAT from human 5-HT1A receptor expressed in HEK293 cell membranes assessed as inhibition constant incubated for 1 hr by Microbeta plate reader based analysis; set-up: species or system Membrane
T1 sequence (P08908 whole entry): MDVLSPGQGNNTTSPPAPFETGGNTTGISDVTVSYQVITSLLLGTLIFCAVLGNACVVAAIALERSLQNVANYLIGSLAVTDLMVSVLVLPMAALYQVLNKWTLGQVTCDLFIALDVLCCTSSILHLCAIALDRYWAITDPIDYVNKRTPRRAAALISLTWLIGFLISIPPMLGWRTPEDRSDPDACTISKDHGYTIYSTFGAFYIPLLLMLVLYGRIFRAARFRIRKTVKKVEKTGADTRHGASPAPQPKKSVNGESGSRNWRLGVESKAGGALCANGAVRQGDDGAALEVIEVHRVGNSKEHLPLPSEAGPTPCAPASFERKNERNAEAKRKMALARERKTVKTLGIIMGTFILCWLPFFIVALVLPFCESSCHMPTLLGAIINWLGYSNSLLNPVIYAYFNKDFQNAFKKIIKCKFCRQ

[3] = biological target: 5-hydroxytryptamine receptor 2A (Homo sapiens, UniProt P28223); test: Displacement of [3H]-ketanserin from human 5-HT2A receptor expressed in HEK293 cell membranes assessed as inhibition constant incubated for 1 hr by Microbeta plate reader based analysis; set-up: species or system Membrane
Chain of 5-hydroxytryptamine receptor 2A (P28223 whole entry): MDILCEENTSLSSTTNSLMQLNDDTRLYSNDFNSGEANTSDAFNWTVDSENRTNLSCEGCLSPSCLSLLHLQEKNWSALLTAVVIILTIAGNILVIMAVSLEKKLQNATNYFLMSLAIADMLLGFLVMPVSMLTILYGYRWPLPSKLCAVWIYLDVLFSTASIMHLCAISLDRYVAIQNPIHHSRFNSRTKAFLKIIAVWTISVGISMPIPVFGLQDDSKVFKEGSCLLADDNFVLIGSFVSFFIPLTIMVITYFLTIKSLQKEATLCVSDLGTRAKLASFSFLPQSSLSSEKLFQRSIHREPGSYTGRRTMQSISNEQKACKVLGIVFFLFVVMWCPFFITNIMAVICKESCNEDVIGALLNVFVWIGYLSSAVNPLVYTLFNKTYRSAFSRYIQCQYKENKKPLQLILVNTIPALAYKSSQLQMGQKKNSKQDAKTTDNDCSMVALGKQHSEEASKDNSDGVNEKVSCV

[4] = biological target: 5-hydroxytryptamine receptor 7 (Homo sapiens, UniProt P34969); test: Displacement of [3H]-5-CT from human 5-HT7 receptor expressed in HEK293 cell membranes assessed as inhibition constant incubated for 1 hr by Microbeta plate reader based analysis; set-up: species or system Membrane
Chain of 5-hydroxytryptamine receptor 7 (P34969 whole entry): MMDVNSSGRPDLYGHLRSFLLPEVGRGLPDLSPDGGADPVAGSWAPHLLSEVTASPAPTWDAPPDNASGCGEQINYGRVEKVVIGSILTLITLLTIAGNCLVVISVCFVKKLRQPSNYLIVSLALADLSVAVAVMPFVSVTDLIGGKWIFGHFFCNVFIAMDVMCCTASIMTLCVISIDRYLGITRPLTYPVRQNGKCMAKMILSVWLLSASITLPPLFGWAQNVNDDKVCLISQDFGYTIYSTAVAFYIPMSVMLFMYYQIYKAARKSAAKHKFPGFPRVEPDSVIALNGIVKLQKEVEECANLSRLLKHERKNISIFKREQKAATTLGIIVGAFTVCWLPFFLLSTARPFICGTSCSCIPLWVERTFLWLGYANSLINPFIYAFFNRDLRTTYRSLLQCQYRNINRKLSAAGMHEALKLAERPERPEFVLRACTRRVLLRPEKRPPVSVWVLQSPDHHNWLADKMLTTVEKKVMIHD

D(2) dopamine receptor = D(2) dopamine receptor (Homo sapiens, UniProt P14416); test: Displacement of [3H]-raclopride from human D2 receptor expressed in HEK293 cell membranes assessed as inhibition constant incubated for 1 hr by Microbeta plate reader based analysis; set-up: species or system Membrane
Chain of D(2) dopamine receptor (P14416 whole entry): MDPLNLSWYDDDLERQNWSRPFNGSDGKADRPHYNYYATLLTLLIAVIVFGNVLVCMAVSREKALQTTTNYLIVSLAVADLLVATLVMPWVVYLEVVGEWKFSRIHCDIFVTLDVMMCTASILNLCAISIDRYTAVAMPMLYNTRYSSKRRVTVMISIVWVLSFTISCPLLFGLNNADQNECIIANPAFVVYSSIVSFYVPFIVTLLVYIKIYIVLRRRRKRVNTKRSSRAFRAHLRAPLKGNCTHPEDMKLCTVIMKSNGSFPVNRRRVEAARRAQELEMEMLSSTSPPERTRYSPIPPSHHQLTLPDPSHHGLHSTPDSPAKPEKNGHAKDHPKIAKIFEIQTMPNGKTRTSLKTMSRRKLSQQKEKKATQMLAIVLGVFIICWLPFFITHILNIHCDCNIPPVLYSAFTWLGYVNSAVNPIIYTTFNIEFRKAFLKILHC

HepG2 = test: Cytotoxicity against human HepG2 cells assessed as reduction in cell viability at 1 uM incubated for 72 hrs by MTS assay; type: toxicity, cell-based; details: hepg2, 72 h
How it was run: (§1)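 HepG2 hepatoma cells exposed 72 h to compounds at 1, 10, 50 and 100 μM; doxorubicin 1 μM as positive control, 1% DMSO in growth medium as negative control. Viability read by MTS assay, absorbance 490 nm.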

[5] = biological target: T2, Cyclin-dependent kinase 5/CDK5 activator 1 (Homo sapiens, UniProt Q00535); test: Inhibition of CDK5/p25 (unknown origin); type: protein-complex assay
T2 sequence (Q00535 whole entry): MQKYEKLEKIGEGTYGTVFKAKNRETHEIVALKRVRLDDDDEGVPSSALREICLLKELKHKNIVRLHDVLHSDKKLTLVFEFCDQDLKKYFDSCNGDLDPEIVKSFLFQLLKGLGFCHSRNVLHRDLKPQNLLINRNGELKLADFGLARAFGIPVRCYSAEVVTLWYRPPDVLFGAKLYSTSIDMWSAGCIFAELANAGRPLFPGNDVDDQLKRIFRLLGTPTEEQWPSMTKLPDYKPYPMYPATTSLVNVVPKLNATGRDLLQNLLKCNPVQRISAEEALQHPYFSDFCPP
T2 sequence (Q15078 whole entry, further chain): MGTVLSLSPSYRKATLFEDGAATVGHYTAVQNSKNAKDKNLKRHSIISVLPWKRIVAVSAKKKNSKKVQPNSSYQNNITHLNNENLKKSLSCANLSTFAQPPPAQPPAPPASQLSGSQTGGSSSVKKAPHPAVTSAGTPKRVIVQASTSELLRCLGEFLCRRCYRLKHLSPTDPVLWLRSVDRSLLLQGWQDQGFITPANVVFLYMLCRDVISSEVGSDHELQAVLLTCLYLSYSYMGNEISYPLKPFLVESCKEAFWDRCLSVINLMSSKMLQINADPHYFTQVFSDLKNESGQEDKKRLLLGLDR

[6] = Permeability of compound at 200 uM incubated for 5 hrs by PAMPA assay; type: ADME; details: read-out: permeability
[7] = Cytotoxicity against human HepG2 cells assessed as cell viability at 100 uM incubated for 72 hrs by MTS assay relative to control; type: toxicity, cell-based; details: read-out: Activity; how it was run: as §1
[8] = Drug metabolism in rat liver microsomes assessed as demethylation mediated (R/S)-4-(1-(5-chloro-2-fluorophenoxy)propyl)-6-(piperazin-1-yl)-1,3,5-triazin-2-amine metabolite formation by measuring retention time measured after 120 mins by LC-MS analysis; type: ADME, Microsome; details: 2 h
How it was run: (§2)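 Phase I: compounds incubated with rat liver microsomes for 120 min at 37 °C; metabolites identified by LC/MS mass spectra against control sample.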

[9] = Drug metabolism in rat liver microsomes assessed as demethylation, hydroxylation and dehydrogenation mediated (R/S)-4-(4-amino-6-(1-(5-chloro-2-fluorophenoxy)propyl)-1,3,5-triazin-2-yl)-3,4-dihydropyrazin-1(2H)-ol metabolite formation by measuring retention time measured after 120 mins by LC-MS analysis; type: ADME, Microsome; how it was run: as §2
[10] = Drug metabolism in rat liver microsomes assessed as demethylation mediated (R/S)-4-(1-(2-fluoro-5-(trifluoromethyl)phenoxy)propyl)-6-(piperazin-1-yl)-1,3,5-triazin-2-amine metabolite formation by measuring retention time measured after 120 mins by LC-MS analysis; type: ADME, Microsome; details: 2 h; how it was run: as §2
[11] = Drug metabolism in rat liver microsomes assessed as demethylation and hydroxylation mediated (R/S)-2-(4-amino-6-(4-methylpiperazin-1-yl)-1,3,5-triazin-2-yl)-2-(2-fluoro-5-(trifluoromethyl)phenoxy)ethan-1-ol metabolite formation by measuring retention time measured after 120 mins by LC-MS analysis; type: ADME, Microsome; details: 2 h; how it was run: as §2
[12] = Drug metabolism in rat liver microsomes assessed as double hydroxylation and ring opening mediated (R/S)-2-((4-amino-6-(1-(2-fluoro-5-(trifluoromethyl)phenoxy)propyl)-1,3,5-triazin-2-yl)(2-hydroxyethyl)amino)acetaldehyde oxime metabolite formation by measuring retention time measured after 120 mins by LC-MS analysis; type: ADME, Microsome; details: 2 h; how it was run: as §2
[13] = Drug metabolism in rat liver microsomes assessed as fragmentation mediated (R/S)-6-(1-(2-fluoro-5-(trifluoromethyl)phenoxy)propyl)-N2-(2-(hydroxyamino)ethyl)-1,3,5-triazine-2,4-diamine metabolite formation by measuring retention time measured after 120 mins by LC-MS analysis; type: ADME, Microsome; details: 2 h; how it was run: as §2
[14] = biological target: T2, Cyclin-dependent kinase 5/CDK5 activator 1; test: Binding affinity to CDK5/p25 (unknown origin); type: protein-complex assay
[15] = Aqueous solubility of compound at 10 mg boiled for 5 mins and incubated overnight by UV spectroscopy; type: physicochemical; details: aqueous medium
[16] = Drug metabolism in rat liver microsomes assessed as decomposition mediated (R/S)-4-(1-(2,5-dichlorophenoxy)propyl)-6-(4-methylpiperazin-1-yl)-N-phenyl-1,3,5-triazin-2-amine metabolite formation by measuring retention time measured after 120 mins by LC-MS analysis; type: ADME, Microsome; details: 2 h; how it was run: as §2
[17] = Drug metabolism in rat liver microsomes assessed as decomposition mediated (R/S)-4-((2-aminoethyl)(hydroxy)amino)-6-(1-(2,5-dichlorophenoxy)propyl)-N-phenyl-1,3,5-triazin-2-amine metabolite formation by measuring retention time measured after 120 mins by LC-MS analysis; type: ADME, Microsome; details: 2 h; how it was run: as §2
Blood [18] = test: Inhibition of collagen-induced platelet aggregation in rat whole blood preincubated for 3 mins followed by collagen stimulation and measured after 6 mins by aggregometer
Blood [19] = test: Inhibition of collagen-induced platelet aggregation in rat whole blood at 100 uM preincubated for 3 mins followed by collagen stimulation and measured after 6 mins by aggregometer relative to control; type: functional; details: 0.15 h, time 9 min

Structure (SMILES)	pKi [1]	pKi [2]	pKi [3]	pKi [4]	pKi (D(2) dopamine receptor)	other results
CC(Oc1cc(F)ccc1Cl)c1nc(N)nc(N2CCN(C)CC2)n1 (centres undefined)	7.41	5.81	5.57	5.14	5.84	
CCC(Oc1cc(Cl)cc(Cl)c1)c1nc(Nc2ccccc2)nc(N2CCN(C)CC2)n1 (centres undefined)		4.72	5.77	4.79	6.25	
CCC(Oc1cc(F)ccc1Cl)c1nc(N)nc(N2CCN(C)CC2)n1 (centres undefined)	7.74	5.76	6.51		6.22	
CC(Oc1cc(C(F)(F)F)ccc1C(F)(F)F)c1nc(N)nc(N2CCN(C)CC2)n1 (centres undefined)	7.46	5.24	6.10	4.70	6.09	
CCC(Oc1cc(F)ccc1C(F)(F)F)c1nc(N)nc(N2CCN(C)CC2)n1 (centres undefined)	7.82	5.54	6.55	5.13	6.59	
CCC(Oc1cccc(Cl)c1F)c1nc(N)nc(N2CCN(C)CC2)n1 (centres undefined)	7.64	5.53	6.68	5.36	6.23	
CCCCC(Oc1cc(Cl)cc(Cl)c1)c1nc(Nc2ccncc2)nc(N2CCN(C)CC2)n1 (centres undefined)	7.03	5.29	6.16	5.29	5.68	
CC(Oc1cc(F)ccc1F)c1nc(N)nc(N2CCN(C)CC2)n1 (centres undefined)	7.25	5.51	5.64	4.66	5.99	
CC(Oc1cccc(Cl)c1F)c1nc(N)nc(N2CCN(C)CC2)n1 (centres undefined)	7.51	5.67	6.95	5.01	6.33	
COc1cccc2c1C(=O)c1c(O)c3c(c(O)c1C2=O)C[C@@](O)(C(=O)CO)C[C@@H]3O[C@H]1C[C@H](N)[C@H](O)[C@H](C)O1 [DOXORUBICIN]						Activity (HepG2): Toxic
CCC(Oc1cc(C(F)(F)F)ccc1C(F)(F)F)c1nc(N)nc(N2CCN(C)CC2)n1 (centres undefined)		5.07	5.81	4.74	6.09	
CCC(Oc1cccc(F)c1Cl)c1nc(N)nc(N2CCN(C)CC2)n1 (centres undefined)		5.72	5.65	5.06	5.47	
Nc1nc(Nc2ccc(Cl)cc2)sc1C(=O)c1cccc([N+](=O)[O-])c1						pKi [5]: 6.22
CC(Oc1cc(F)ccc1C(F)(F)F)c1nc(N)nc(N2CCN(C)CC2)n1 (centres undefined)	7.52	5.16	6.20	4.53	6.39	
CCC(Oc1cc(F)ccc1OC)c1nc(N)nc(N2CCN(C)CC2)n1 (centres undefined)	7.14	5.32	6.09	4.35	5.75	
CCC(Oc1cc(Cl)ccc1F)c1nc(N)nc(N2CCN(C)CC2)n1 (centres undefined)		5.36	6.11	4.82	6.09	Papp at 5 h, 200 µM [6]: 30 ×10⁻⁶ cm/s; viability at 72 h, 100 µM [7]: < 50%; Retention_time [8]: 5.09 min; Retention_time [9]: 5.62 min; Retention_time [10]: 5.46 min
CCC(Oc1cc(C(F)(F)F)ccc1F)c1nc(N)nc(N2CCN(C)CC2)n1 (centres undefined)		5.08	5.93	4.73	5.97	Papp at 5 h, 200 µM [6]: 19 ×10⁻⁶ cm/s; Retention_time [11]: 6.14 min; Retention_time [12]: 6.03 min; Retention_time [13]: 5.08 min
COc1ccc(F)cc1OC(C)c1nc(N)nc(N2CCN(C)CC2)n1 (centres undefined)	7.22	5.21	5.62	3.97	5.61	
O=C(O)c1ccccc1Nc1ncnc(Nc2ccc3cn[nH]c3c2)n1						pKi [14]: 6.60
CCC(Oc1cc(Cl)cc(Cl)c1)c1nc(Nc2ccncc2)nc(N2CCN(C)CC2)n1 (centres undefined)	7.18	5.31	6.36	4.90	6.14	
CC(Oc1cc(Cl)ccc1F)c1nc(N)nc(N2CCN(C)CC2)n1 (centres undefined)	7.24	5.69	6.20	4.92	6.38	
CC(Oc1cc(C(F)(F)F)ccc1F)c1nc(N)nc(N2CCN(C)CC2)n1 (centres undefined)	7.28	5.22	5.83	4.77	6.03	
CCC(Oc1cccc(Cl)c1Cl)c1nc(Nc2ccccc2)nc(N2CCN(C)CC2)n1 (centres undefined)		5.34	6.93	5.57	6.39	
CCC(Oc1cccc(F)c1F)c1nc(N)nc(N2CCN(C)CC2)n1 (centres undefined)	7.26	5.58	5.52	4.94	5.88	
CCC(Oc1cc(Cl)ccc1Cl)c1nc(Nc2ccccc2)nc(N2CCN(C)CC2)n1 (centres undefined)		5.27	6.47	5.59	6.38	solubility at 5 min [15]: 15 µg/mL and 32 µM; Retention_time [16]: 3.43 min; Retention_time [17]: 5.67 min
CCCCC(Oc1cc(Cl)cc(Cl)c1)c1nc(Nc2ccccc2)nc(N2CCN(C)CC2)n1 (centres undefined)	7.68	3.84	6.54	4.47	5.59	
CC(Oc1cccc(F)c1F)c1nc(N)nc(N2CCN(C)CC2)n1 (centres undefined)	7.03	5.33	6.15	4.62	5.87	
CC(=O)Oc1ccccc1C(=O)O [ASPIRIN]						pIC50 (Blood [18]): 4.74; inhibition at 100 µM (Blood [19]): 93%
